MrgX1 agonist: agonists of human MrgX1 receptor, primary screen, HEK293 cells, Fluo-4 calcium flux; Mas-related G-protein coupled receptor member X1 (Homo sapiens), Q96LB2; Fluo-4 calcium fluorescence, agonist mode; hits give high values; B-score at 10 µM; 310,000 tested, 0.44% active; AID 588627, 2011;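 active means calcium response B-score plate-corrected fluorescence ratio at least 3 library SD, with starting fluorescence B-score inside 5 SD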
Target sequence (Q96LB2 whole entry, looked up): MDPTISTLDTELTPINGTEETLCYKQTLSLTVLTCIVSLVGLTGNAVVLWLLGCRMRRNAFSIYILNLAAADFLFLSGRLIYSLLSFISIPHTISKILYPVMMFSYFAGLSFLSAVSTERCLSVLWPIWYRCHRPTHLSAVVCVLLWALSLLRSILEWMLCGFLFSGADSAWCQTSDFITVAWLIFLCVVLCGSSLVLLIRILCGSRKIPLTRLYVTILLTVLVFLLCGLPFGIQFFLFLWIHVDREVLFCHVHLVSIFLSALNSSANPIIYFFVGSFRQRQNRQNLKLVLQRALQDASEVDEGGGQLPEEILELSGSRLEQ
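System – MrgX1-expressing HEK293 cells · Incubation – cells plated overnight, dye loaded 0.5 h 37 °C, 0.5 h room temperature · Technique – kinetic Fluo-4 NW fluorescence of intracellular calcium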
MrgX1 antag: antagonists of human MrgX1 receptor, primary screen, HEK293 cells, Fluo-4 calcium flux | B-score at 10 µM | 310,000 tested, 1.3% active | Mas-related G-protein coupled receptor member X1 (Homo sapiens), Q96LB2 | AID 588676, 2011 | BAM8-22 antagonism; hits give low values;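 active means calcium-response B-score plate-corrected more than 3 library SD below zero, starting fluorescence within 5 deviations, no agonist response on first addition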;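 further: peak minus trough fluorescence over baseline after final BAM8-22 challenge near maximal dose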
RGS4 inh: RGS4 inhibitors, primary screen, cell-based, HEK293 M3R inducible RGS4, calcium flux. Regulator of G-protein signaling 4 (Homo sapiens), P49798. Fluo-4 calcium flux; hits give high values; triggered by carbachol at its EC20. B-score at 10 µM. 310,000 tested, 0.45% active. AID 463165, 2010;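 active means B-score, a plate-corrected calcium signal, over three deviations above library mean, with baseline fluorescence within five deviations of library mean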;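 further: RGS4 expression induced by doxycycline in cells with stable M3 receptor; B-score is computed from the integrated fluorescence ratio over baseline after carbachol; higher B-score means a larger calcium signal and so more RGS4 inhibition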
Target sequence (P49798 whole entry, looked up): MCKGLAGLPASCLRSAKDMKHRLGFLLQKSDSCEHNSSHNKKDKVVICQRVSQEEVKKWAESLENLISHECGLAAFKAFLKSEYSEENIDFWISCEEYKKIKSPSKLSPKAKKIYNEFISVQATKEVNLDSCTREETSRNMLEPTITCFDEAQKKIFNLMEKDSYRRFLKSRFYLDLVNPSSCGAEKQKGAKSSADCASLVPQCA
MrgX1 PAM: positive allosteric modulators of MrgX1, primary screen, HEK293 cells, Fluo-4 calcium flux; 310,000 tested, 0.63% active; Mas-related G-protein coupled receptor member X1 (Homo sapiens), Q96LB2; FDSS; hits give high values; B-score at 10 µM;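 active means plate-corrected calcium response at least 3 library SD above typical, normal starting fluorescence, not activating the receptor alone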;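 further: compound read alongside a low EC10 to EC30 dose of BAM8-22 agonist; peak minus trough fluorescence over baseline measured at the second addition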
RGS4 pot: RGS4 potentiators or activators, primary screen, cell-based, HEK293 M3R inducible RGS4, calcium flux | 310,000 tested, 0.92% active | AID 463111, 2010 | carbachol calcium flux Fluo4; hits give low values | B-score at 10 µM;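 active means B-score of the integrated calcium signal more than 4 SD below the library mean, with starting fluorescence not abnormally high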;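 further: negative B-score means reduced calcium response which marks RGS4 activation or potentiation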
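Also added: carbachol at ECmax as muscarinic agonist stimulus; Assay system: HEK293 cells with stable M3R and inducible RGS4; Timing: overnight RGS4 induction, 30 min dye load 37 °C, 20 min compound RT; Measured by: Fluo4-AM (2 µM) calcium-flux fluorescence, kinetic read.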
MrgX1 ant reconf: MrgX1 receptor antagonists, duplicate retest, confirmation, HEK293 cells, Fluo-4 calcium flux; BAM8-22 calcium flux; hits give low values; remaining BAM8-22 calcium response % of control (hits give low values), % at 10 µM; AID 602420, 2012; shares compounds with MrgX1 antag; 2,300 tested, 19% active;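 active means remaining agonist calcium response no higher than 100% minus 3 SD of agonist-only control wells, with starting fluorescence near control levels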;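 further: agonist BAM8-22 given at a near maximal EC90 to ECmax level; peak minus minimum fluorescence divided by baseline after agonist addition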
HEK293 Ca flux: nonspecific calcium signal in parental HEK293, confirmation, counter-screen for MrgX1 antagonist project, parental HEK293 cells, Fluo-4 calcium flux; shares compounds with MrgX1 antag; Fluo-4 calcium fluorescence, FDSS; fluorescence ratio F(max-min)/F0 at 10 µM; 4,000 tested, 2% active; AID 624111, 2012;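 active means duplicate-averaged calcium fluorescence ratio at least three times the standard deviation of buffer wells, a nonspecific response in parental cells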
HEK293 Ca counter: calcium response in parental HEK293 cells, primary screen, counter-screen for MrgX1 allosteric activator project, cell-based, Fluo-4 calcium flux, duplicate. AID 624114, 2012. 4,000 tested, 0.4% active. shares compounds with MrgX1 antag. Fluo-4 fluorescence ratio; hits give high values. fluorescence ratio F(max-min)/F0 at 10 µM;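 active means calcium fluorescence ratio, averaged over duplicates, at least 3 SD of the buffer-well ratio, meaning a nonspecific response in receptor-free cells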;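 further: untransfected parental HEK293 lacking MrgX1 used as counterscreen for MrgX1 allosteric activators; fluorescence change taken during the second addition on a kinetic imager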
HEK293 Ca cntr2: calcium response in parental HEK293 cells, primary screen, counter-screen for MrgX1 agonist project, cell-based, Fluo-4 calcium flux, duplicate, agonist mode; Fluo-4 calcium fluorescence (FDSS); hits give high values; 4,000 tested, 8.7% active; shares compounds with MrgX1 antag; fluorescence ratio F(max-min)/F0 at 10 µM;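 active means calcium fluorescence ratio at least three times the spread of buffer wells, meaning a non-specific response in parental cells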
Active calls of the source: *; i = inactive; x = no result given; ! = not confirmed by another sample. In the library only some 3.5% were active in any assay of this set; here they are far more common.

SMILES | MrgX1 agonist | MrgX1 antag | RGS4 inh | MrgX1 PAM | RGS4 pot | MrgX1 ant reconf | HEK293 Ca flux | HEK293 Ca counter | HEK293 Ca cntr2
O=C(Nc1cc(Cl)cc(Cl)c1)C1CC(=O)N(C2CCCC2)C1 (stereo unspecified) | i | i | i | i | i | x | x | x | x
CCOc1ccc(NC(=O)Cc2ccc(NC3=NC4CS(=O)(=O)CC4S3)cc2)cc1 (stereo unspecified) | i | i | i | i | i | x | x | x | x
Cc1cc(C)nc(NS(=O)(=O)c2ccc(N)cc2)n1 | i | -4.7*! | i | i | i | i | i | i | i
c1ccn2c(Cc3nnc4ccccn34)nnc2c1 | i | -5.5* | i | i | i | i | i | i | i
Cc1ccc(CN2CCCNC2=O)cc1 | i | -4.9* | i | i | i | i | i | i | i
CCOc1cc(/C=N/N=C(N)N)ccc1OCc1ccc(Cl)cc1 | i | i | i | i | i | x | x | x | x
Cc1cccc(CSCc2ccc(C(=O)O)o2)c1 | i | i | i | i | i | x | x | x | x
N#Cc1cc2c(=O)n3ccccc3nc2n(Cc2ccco2)c1=NC(=O)c1ccco1 | i | -4.8* | i | i | i | 83%* | i | i | i
COc1ccc(-n2c3c(cc(C(=O)N4CCC(C)CC4)c2=O)C(=O)CC(C)(C)C3)cc1 | i | i | i | i | i | x | x | x | x
CC(=O)c1ccc(NC(=O)C2CC2c2ccccc2)cc1 (stereo unspecified) | i | i | i | i | i | x | x | x | x
COc1c(C)cc(C(=O)C2CCCN(C(=O)c3snnc3C)C2)cc1C (stereo unspecified) | i | i | i | i | i | x | x | x | x
O=C(CSc1n[nH]c(-c2ccccn2)n1)Nc1ccccc1F | i | i | i | i | i | x | x | x | x
C/C(=N\NC(=O)COc1ccc(C)cc1Br)c1cc([N+](=O)[O-])cs1 | i | i | i | i | i | x | x | x | x
CCN(CC)c1ccc(/C=C/c2cc(-c3ccccc3)c3ccccc3n2)cc1 | i | -15* | i | i | i | i | 0.065* | i | i
Cc1ccc2nc3sc(C(=O)Nc4ccc(N5CCOCC5)cc4)c(N)c3cc2c1 | x | x | i | x | i | x | x | x | x
Nc1c(C(=O)NCc2ccco2)c2nc3ccccc3nc2n1CCc1ccccc1F | i | -7.5* | i | i | i | i | i | i | i
O=C(NC(=S)NNC(=O)c1ccccc1O)c1ccc([N+](=O)[O-])cc1 | i | i | i | i | i | x | x | x | x
CCOC(=O)COc1ccc(S(=O)(=O)NCC2CCCO2)cc1 (stereo unspecified) | i | -4.7* | i | i | i | i | i | i | i
CCn1c(-c2csc(-c3ccccc3)n2)n[nH]c1=S | i | i | i | i | i | x | x | x | x
COc1cccc(CN(C)C(=O)CCNC(=O)c2ccc(Br)cc2)c1 | i | i | i | i | i | x | x | x | x
CCN1CCN(Cc2nnc(-c3ccc(C)cc3)o2)CC1 | i | i | i | i | i | x | x | x | x
COc1ccc(NC(=O)c2cc(-c3cc(Cl)ccc3O)n[nH]2)c(OC)c1 | i | i | i | i | i | x | x | x | x
Cc1c(C(=O)NC(=S)NCc2cccnc2)cccc1[N+](=O)[O-] | i | i | i | i | i | x | x | x | x
Cc1c(CN2CCC(n3nccc3NC(=O)C3CCOC3)CC2)[nH]c2ccccc12 (stereo unspecified) | i | i | i | i | i | x | x | x | x
Cc1nc(-c2ccc(S(=O)(=O)N3CCN(C4c5ccccc5-c5ccccc54)CC3)s2)cs1 | i | -5.3* | i | i | i | i | i | i | i
SMILES | MrgX1 agonist | MrgX1 antag | RGS4 inh | MrgX1 PAM | RGS4 pot | MrgX1 ant reconf | HEK293 Ca flux | HEK293 Ca counter | HEK293 Ca cntr2
Cc1ccnc2c(N3C(=O)C4C5C=CC(C5)C4(C)C3=O)cccc12 (stereo unspecified) | i | i | i | i | i | x | x | x | x
NC(=O)c1ccsc1NC(=O)COC(=O)Cc1cccc2ccccc12 | i | -6.8* | i | i | i | 42%* | i | i | i
Cc1n[nH]c(C)c1S(=O)(=O)N1CCN(c2ccccn2)CC1 | i | i | i | i | i | x | x | x | x
NS(=O)(=O)c1ccc(NC(=S)NCCc2ccccc2)cc1 | i | i | i | i | i | x | x | x | x
C=CCN(C(=O)c1csnn1)C(C(=O)NCc1ccccc1)c1c(F)cccc1Cl (stereo unspecified) | i | i | i | i | i | x | x | x | x
Cc1ccc(-c2csc(NC(=O)C3=NN(C4CCS(=O)(=O)C4)C(=O)CC3)n2)cc1 (stereo unspecified) | i | i | i | i | i | x | x | x | x
COC(=O)CC1COc2ccccc2N1C(=O)c1cc(OC)c(OC)c(OC)c1 (stereo unspecified) | i | -5* | i | i | i | i | i | i | i
CC(=O)Cc1ccccc1OC(=O)c1ccco1 | i | -6.2* | i | i | i | i | i | i | i
CCOC(=O)Cc1csc(NC(=O)Nc2cccc(Cl)c2)n1 | i | -7.4* | i | i | i | i | i | i | i
CCn1c(-c2csc(-c3ccc(Cl)cc3)n2)n[nH]c1=S | i | -6* | i | i | i | i | i | i | i
O=C(O)CCSc1ccc2ccccc2n1 | i | -6.7*! | i | i | i | i | i | i | i
CCOc1ccc(N2CC(C(=O)N3CCN(c4ccccn4)CC3)CC2=O)cc1 (stereo unspecified) | i | -6.7* | i | i | i | i | i | i | i
O=C(c1c[nH]c2ccccc12)C(Cl)c1ccccc1 (stereo unspecified) | i | i | i | i | i | x | x | x | x
O=C(OCn1nnc2ccccc2c1=O)C1CCCCC1 | i | -10* | i | i | i | i | i | i | i
CC(C)(C)c1nc2cc(Cl)c([N+](=O)[O-])cc2o1 | i | i | i | i | i | x | x | x | x

Screening data (PubChem BioAssay)
